Test results taken from ChEMBL document CHEMBL4177752, “Discovery of Novel Schizocommunin Derivatives as Telomeric G-Quadruplex Ligands That Trigger Telomere Dysfunction and the Deoxyribonucleic Acid (DNA) Damage Response” (J Med Chem, 2018).
pIC50: −log10 of the molar value. The source made the active and inactive calls. No cut-off for these calls is given here.

Key:
[1] = test system: Quadruplex DNA; assay: Stabilization of telomeric G-quadruplex DNA in human SiHa cells assessed as decrease in TRF length at 0.5 to 1 uM after 21 days by chemiluminescence detection method; type: cell-based
In short: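 SiHa cells were kept 21 days with 0.5 or 1 µM compound or 0.1% DMSO, with medium and compound renewed every 3 days. Genomic DNA was cut with HinfI/RsaI, run on 0.8% agarose, blotted to nylon, baked at 120 °C for 20 min, and TRF length detected by chemiluminescence.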

[2] = test system: U2OS; assay: Antiproliferative activity against human U2OS cells after 48 hrs by MTT assay; type: functional, cell-based
In short: (§1)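 Cells seeded at 5.0×10^3 per well and exposed to a range of compound concentrations for 48 h. MTT (2.5 mg/mL solution) was then added for 4 h, formazan was dissolved in DMSO, and OD was read at 570 nm. HL-60 was grown in RPMI-1640 with 10% FBS, the other lines in DMEM with 10% FBS, at 37 °C and 5% CO2. Triplicates; IC50 taken from mean OD versus concentration curves.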

[3] = test system: Quadruplex DNA; assay: Stabilization of telomeric G-quadruplex DNA in human U2OS cells assessed as induction of DNA damage response by measuring co-localization of gamma-H2AX and TRF2 foci per nucleus at 2 uM after 24 hrs by DAPI staining-based double immunofluorescence method; type: cell-based
In short: (§2)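 Cells were treated 24 h with 2 µM compound or 0.1% DMSO, then fixed (4% paraformaldehyde), permeabilized (0.5% Triton X-100) and blocked (5% goat serum). Staining used BG4 (80 ng/µL, 37 °C 3 h) with anti-FLAG, and/or γ-H2AX, TRF2 or POT1 antibodies at 4 °C overnight. Alexa 488/555 secondaries and DAPI followed. Foci or co-localized foci per nucleus were counted by confocal microscopy; mean ± SEM, two-tailed unpaired t test.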

[4] = test system: Quadruplex DNA; assay: Stabilization of telomeric G-quadruplex DNA in human U2OS cells assessed as increase in BG4 foci per nucleus at 2 uM after 24 hrs by DAPI staining-based immunofluorescence method; type: cell-based; in short: as §2
[5] = test system: Quadruplex DNA; assay: Stabilization of telomeric G-quadruplex DNA in human SiHa cells assessed as induction of DNA damage response by measuring gamma-H2AX foci formation per nucleus at 2 uM after 24 hrs by DAPI staining-based immunofluorescence method relative to control; type: cell-based; in short: as §2
[6] = test system: SiHa; assay: Antitumor activity against human SiHa cells xenografted in BALB/C-nu/nu mouse assessed as tumor growth inhibition at 20 mg/kg, ip administered daily for 3 weeks measured post last dose relative to vehicle-treated control; type: functional; settings: 504 h, read-out: TGI
In short: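 SiHa cells (1×10^7 per 100 µL, serum-free DMEM) were injected subcutaneously. Grown tumors were divided into pieces and implanted into BALB/C-nu/nu mice. Caliper volume (1/2 × L × W²) and body weight were recorded daily; tumors were weighed at the end.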

[7] = Stabilization of F10T hairpin duplex DNA (unknown origin) assessed as change in melting temperature at 1 uM by FRET assay
In short: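 FRET melting: 0.2 µM F21T or F10T (FAM/TAMRA-labelled), with or without 1.0 µM ligand, in 10 mM Tris-HCl pH 7.4 with 60 mM KCl. Excitation 470 nm, emission 530 nm, read every 1 °C from 37–99 °C at 1 °C/min with a 30 s hold. ΔTm = Tm(DNA+ligand) − Tm(DNA).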

[8] = test system: SiHa; assay: Induction of apoptosis in human SiHa cells after 96 hrs by annexin V-FITC/propidium iodide staining-based flow cytometric method; type: functional, cell-based
In short: (§3)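 SiHa cells were treated with compound or DMSO for 96 h, washed, resuspended in binding buffer, and stained with Annexin V-FITC and PI for 15 min in the dark. Apoptotic percentage was measured by flow cytometry; mean ± SEM.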

[9] = test system: SiHa; assay: Induction of apoptosis in human SiHa cells at 2 uM after 96 hrs by annexin V-FITC/propidium iodide staining-based flow cytometric method relative to control; type: functional; in short: as §3
[10] = test system: Quadruplex DNA; assay: Stabilization of telomeric G-quadruplex DNA in human U2OS cells assessed as induction of DNA damage response by measuring gamma-H2AX foci formation per nucleus at 2 uM after 24 hrs by DAPI staining-based immunofluorescence method; type: cell-based; in short: as §2
[11] = test system: Quadruplex DNA; assay: Stabilization of telomeric G-quadruplex DNA in human SiHa cells assessed as induction of DNA damage response by measuring co-localization of gamma-H2AX and TRF2 foci per nucleus at 2 uM after 24 hrs by DAPI staining-based double immunofluorescence method; type: cell-based; in short: as §2
[12] = test system: Quadruplex DNA; assay: Stabilization of telomeric G-quadruplex DNA in human SiHa cells assessed as reduction of POT1/TRF2 co-localized foci per nucleus at 2 uM after 24 hrs by DAPI staining-based double immunofluorescence method; type: cell-based; in short: as §2
[13] = test system: SiHa; assay: Induction of telomeric G-quadruplex DNA formation in human SiHa cells assessed as increase in colocalization of BG4/TRF2 foci per nucleus at 2 uM after 24 hrs by DAPI staining-based immunofluorescence method; type: cell-based; in short: as §2
[14] = test system: Quadruplex DNA; assay: Stabilization of telomeric G-quadruplex DNA in human SiHa cells assessed as increase in phosphorylated CHK1 expression after 48 hrs by Western blot method; type: cell-based
In short: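 SiHa cells were treated with compound for 48 h and lysed in RIPA buffer. 20 µg protein was run on 10% SDS-PAGE and transferred to PVDF. Blots were blocked in 3% BSA, probed with primary antibodies (1:1,000, 4 °C 16 h) for p-ATR, p-CHK1 and p-P53, then secondaries (1:2,000, 2 h at room temperature).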

[15] = test system: SiHa; assay: Effect on POT1 expression in human SiHa cells at 1 uM after 48 hrs by Western blot method; type: functional, cell-based
[16] = test system: Quadruplex DNA; assay: Stabilization of telomeric G-quadruplex DNA in human SiHa cells assessed as levels of metaphase chromosome having at least one telomere end loss at 1 uM after 48 hrs by Tamra-OO-[TTAGGG]3 PNA probe and DAPI staining-based FISH assay relative to control; type: cell-based
In short: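 Metaphase spreads from SiHa cells treated 48 h with 1 µM compound or 0.1% DMSO were hybridized with a telomeric PNA probe and counterstained with DAPI. The share of chromosomes with at least one telomere-free end was scored; mean ± SEM, two-tailed unpaired t test.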

[17] = test system: U2OS; assay: Cell cycle arrest in human U2OS cells assessed as accumulation at G2/M phase at 1 uM after 12 hrs by propidium iodide staining-based flow cytometric method; type: functional
In short: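 SiHa or U2OS cells (2.0×10^5 per well) were treated with compound or DMSO for 12 h, fixed in ice-cold 70% ethanol overnight, and stained with 50 µg/mL PI plus RNase A for 30 min at room temperature in the dark. 10,000 events were collected by flow cytometry to give the phase distribution.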

[18] = test system: Quadruplex DNA; assay: Stabilization of telomeric G-quadruplex DNA in human SiHa cells assessed as induction of telomere uncapping by measuring formation of micronuclei at 1 uM after 48 hrs by DAPI staining-based laser scanning microscopic method; type: cell-based
[19] = test system: HL-60; assay: Antiproliferative activity against human HL60 cells after 48 hrs by MTT assay; type: functional, cell-based; settings: HL-60, 48 h; in short: as §1

pIC50 [2]: 5.49
ΔTm [7]: 0.1 °C
pIC50 [19]: 5.60
Structure (SMILES): CN(C)CCCNc1cc2nc(/C=C3\C(=O)Nc4cc(N5CCN(C)CC5)ccc43)[nH]c(=O)c2cc1F
Activity [1]: Active
Activity [3]: Active
Activity [4]: Active
fold change (FC) [5]: 3
inhibition in vivo at 20 mg/kg [6]: 65.2%
Activity [8]: Dose-dependent effect
Activity [9]: 60%
Activity [10]: Active
Activity [11]: Active
Activity [12]: Active
Activity [13]: Active
Activity [14]: Dose-dependent effect
Activity [15]: inactive
Activity [16]: 31%
Activity [17]: Active
Activity [18]: Active
